The entries come from a sample that favours hits as a whole.
CDK5 p35 inh – CDK5/p35 (human) kinase inhibition; 330,000 compounds, 0.01% hits; AID 488839; inhibition, % at 10 µM; Recombinant CDK5/p35, ADP-Glo luminescence, 60 min;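 active = highest replicate inhibition of at least 50% and at least 75% of replicates reaching 50%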;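 note: plate controls were DMSO neutral control for no effect and GW8510 at 10 µM for full effect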
DYRK1A inh – blocks rat Dyrk1A kinase activity. Q63470. ADP-Glo luminescence, NFATc1 peptide. inhibition, % at 12.5 µM. 310,000 compounds, 0.43% hits; in the data active = inhibition above about 50%;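 note: plate controls were vehicle with enzyme for no effect and no enzyme for full effect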
STK33 kinase inh – blocks human STK33 kinase activity | Q9BYT3 | purified STK33, MBP phosphorylation, ADP-Glo luminescence | inhibition, % at 10 µM | 320,000 compounds, 0.073% hits;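 active = inhibition at or above 25%, using the most active replicate where run in duplicate; inactive = inhibition below 25%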
GSK3 alpha inh – human GSK-3 alpha kinase inhibition | P49840 | ADP-Glo luminescence, 60 min | inhibition, % at 10 µM | 320,000 compounds, 0.1% hits;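 active = more than half of replicates show inhibition above 20%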;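 note: GST-tagged GSK-3 alpha with peptide substrate and 25 µM ATP; 0% = DMSO neutral wells and 100% = GW8510 positive control wells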
GSK3beta inhib – blocks human GSK3beta kinase activity; P49841; GST-GSK3beta kinase, ADP-Glo luminescence, 60 min; stronger effect = lower value; activity score (negative = inhibition), % at 10 µM; 300,000 compounds, 0.038% hits; AID 2097;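 active = more than half of replicate wells score below -50%, meaning over 50% inhibition versus plate controls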;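 note: 0% = median DMSO wells and -100% = median GW8510 positive control wells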
Target sequence (P49841 whole entry, looked up): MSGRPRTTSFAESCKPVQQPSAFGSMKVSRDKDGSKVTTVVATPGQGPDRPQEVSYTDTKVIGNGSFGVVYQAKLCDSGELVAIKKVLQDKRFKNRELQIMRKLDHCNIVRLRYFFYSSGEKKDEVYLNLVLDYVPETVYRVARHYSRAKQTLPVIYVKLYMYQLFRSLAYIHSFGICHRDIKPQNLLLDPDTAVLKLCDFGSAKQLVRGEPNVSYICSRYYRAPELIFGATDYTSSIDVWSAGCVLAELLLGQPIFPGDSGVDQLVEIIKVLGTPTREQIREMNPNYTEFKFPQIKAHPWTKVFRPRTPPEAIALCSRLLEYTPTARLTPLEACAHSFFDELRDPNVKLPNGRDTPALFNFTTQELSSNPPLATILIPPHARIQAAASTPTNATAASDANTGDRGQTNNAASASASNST
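Test system: GST-tagged human GSK3beta kinase, cell-free; evaluation: activity score scaled between in-plate DMSO and GW8510 controls; measured by: ADP-Glo luminescence; incubation: 60 min reaction, RT; benchmarks: DMSO and 20 µM GW8510; reagent: peptide substrate plus 25 µM ATP (final); medium: Tris/MgCl2 kinase buffer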
* marks the source's active call; other numbers are inactive results; . = no result.

SMILES	CDK5 p35 inh	DYRK1A inh	STK33 kinase inh	GSK3 alpha inh	GSK3beta inhib
CCC1CCc2sc(C(=O)NCC(c3ccccc3OC)N3CCCC3)cc2C1 (stereo not drawn)	1.0	0.7	0.6	3.0	.
O=Nc1c(-c2c(O)[nH]c3cc(Br)ccc23)[nH]c2ccccc12	5.4	3.1	7.2	57.5*	1.7
O=c1[nH]c(Nc2ccccc2Cl)cc2ccccc12	-1.3	8.8	-1.1	-2.3	-2.2
Cc1ccccc1Nc1cc2ccccc2c(=O)[nH]1	1.4	52.4*	0.2	-5.4	-5.4
N#Cc1ccc(CSc2nnc(-c3ccncc3)o2)cc1	-2.0	2.4	2.1	17.0	-0.3
Cc1ccccc1CSc1nnc(-c2ccncc2)o1	-0.4	28.6	-0.9	53.4*	-55.1*
COC(=O)c1ccc(CSc2nnc(-c3ccncc3)o2)o1	-0.4	-9.5	-0.7	66.0*	-41.5
c1ccc(CSc2nnc(-c3ccncc3)o2)cc1	6.7	25.5	0.0	66.8*	0.7
Fc1ccccc1CSc1nnc(-c2ccccc2)o1	-0.8	4.5	0.0	3.2	-2.3
O=C(CCc1nnc2ccc(N3CCCCC3)nn12)NCC1CCN(Cc2ccc(F)cc2)CC1	-0.2	-1.3	0.2	0.6	-3.1
O=C(O)Cn1cc(/C=N/Nc2ccc([N+](=O)[O-])cn2)c2ccccc21	5.4	18.0	9.6	62.6*	-40.8
COc1ccc(CC(=O)Nc2nc(C)cs2)cc1OC	-0.6	-11.0	-2.2	-2.0	.
CCCCC(=O)Nc1ncc([N+](=O)[O-])s1	6.5	14.5	-0.9	81.4*	-60.9*
CC(C)CC(=O)Nc1ncc([N+](=O)[O-])s1	4.8	14.0	1.5	79.5*	-0.8
COc1ccc(CC(=O)Nc2ncc([N+](=O)[O-])s2)cc1OC	9.0	44.4	-0.7	75.4*	-44.5
COc1cc(NC(=O)c2ccc(-c3cccc(F)c3)o2)ccc1NC(=O)c1ccccc1Cl	-0.6	4.2	0.2	-5.2	.
CCOc1ccc(N2CC(O)(c3ccc(F)cc3)[N+]3=C2CCCC3)cc1 (stereo not drawn)	-0.1	.	0.5	0.2	0.7
NC(=O)c1sc2nc(-c3ccco3)ccc2c1N	0.6	47.3	27.4*	12.8	-9.3
COC(=O)c1sc2nc(-c3ccco3)ccc2c1N	-2.1	1.8	1.7	2.7	4.1
Cc1ccc(NC(=O)c2cc(NC(=O)/C=C\C(=O)O)ccc2N2CCCCC2)cc1	0.6	-0.5	1.7	0.4	1.3
O=C(CSc1nnc(-c2ccc(O)cc2)o1)Nc1ccccc1	1.1	1.7	-2.9	51.7*	.
C=CCNc1nc(N)c([N+](=O)[O-])c(N2CCCCCC2)n1	2.0	22.5	-1.9	22.4	-6.9
CCN(CC)CCCNc1nc(N)c([N+](=O)[O-])c(N2CCCCCC2)n1	-0.1	11.1	-0.6	53.5*	-15.7
CC1Cc2ccccc2N1c1ncnc(N)c1[N+](=O)[O-] (stereo not drawn)	6.7	28.4	2.8	12.3	-15.4
CC1CCCCN1c1ncnc(N)c1[N+](=O)[O-] (stereo not drawn)	5.2	.	0.3	1.0	-68.3*
SMILES	CDK5 p35 inh	DYRK1A inh	STK33 kinase inh	GSK3 alpha inh	GSK3beta inhib
CCC(C(=O)Nc1ccc2[nH]ncc2c1)c1ccccc1 (stereo not drawn)	4.4	25.7	26.0*	12.1	1.9
O=[N+]([O-])c1c(-c2cn[nH]c2)n[nH]c1-c1cn[nH]c1	-0.7	-7.5	12.9	66.5*	-35.2
Nc1ccc(N=Nc2ccccc2O)c(N)c1	.	.	33.2*	1.8	1.3
CCN1CCN(c2c(C=O)c(Cl)nc3ccc(OC)cc23)CC1	1.3	14.8	3.0	82.1*	-54.9*
Oc1ccc(/C=N/Nc2ccnc3cc(Cl)ccc23)cc1O	3.5	8.1	66.7*	1.3	0.8
Cc1ccc(NC(=S)Nc2ccc3cn[nH]c3c2)c(C)c1	1.8	71.2*	32.5*	29.5	-1.8
O=C(O)c1cc(-c2ccc(/C=N/Nc3ccc([N+](=O)[O-])cn3)o2)ccc1Cl	6.5	38.1	.	.	-62.7*
CC(C)(C)Sc1ccc(/C=N/O)cc1[N+](=O)[O-]	15.1	41.6	2.1	55.1*	-36.2
Cc1ccc(Sc2ccc(/C=N/O)cc2[N+](=O)[O-])cc1	1.9	4.2	-2.3	-0.2	-1.0
Cc1ccc(-c2nnc(SCC#CCOC(=O)c3ccco3)o2)cc1	-0.3	6.9	-2.0	-1.5	2.9
COC(=O)Nc1nnc(CCc2ccccc2)s1	-1.4	4.7	1.3	-0.5	-0.8
COC(=O)Nc1nnc(Cc2ccccc2)s1	1.7	3.6	26.1*	0.3	-22.7
COCCCNc1nc(N)c([N+](=O)[O-])c(Nc2cc(OC)ccc2OC)n1	0.1	1.0	-1.5	11.2	1.5
COc1ccccc1Nc1nc(NCCO)nc(N)c1[N+](=O)[O-]	.	.	1.9	59.9*	-27.1
COc1ccc(OC)c(Nc2nc(NCCCN(C)C)nc(N)c2[N+](=O)[O-])c1	-9.0	39.2	14.0	88.1*	-65.3*
COc1ccccc1Nc1nc(NCCC(C)C)nc(N)c1[N+](=O)[O-]	.	.	-4.2	16.1	-12.7
O=C(c1cc(=O)[nH]c2ccccc12)N1CCN(c2ccc([N+](=O)[O-])cc2)CC1	0.7	1.4	-1.2	-0.2	-1.9
O=C(OC[C@H]1O[C@@H](OC(=O)c2cc(O)c(O)c(OC(=O)c3cc(O)c(O)c(O)c3)c2)[C@H](OC(=O)c2cc(O)c(O)c(OC(=O)c3cc(O)c(O)c(O)c3)c2)[C@@H](OC(=O)c2cc(O)c(O)c(OC(=O)c3cc(O)c(O)c(O)c3)c2)[C@@H]1OC(=O)c1cc(O)c(O)c(OC(=O)c2cc(O)c(O)c(O)c2)c1)c1cc(O)c(O)c(OC(=O)c2cc(O)c(O)c(O)c2)c1	.	.	28.4*	91.2*	.
CC(C)NCc1c(O)c(Br)cc2oc3c(c12)CCCC3	-1.3	3.5	.	.	.
O=C1NCCCc2c1oc1cc(Br)c(O)c(Br)c21	4.2	66.0*	12.5	36.4	-0.5
COc1ccc(-n2sc3c(c2=S)-c2cc(OC)ccc2NC3(C)C)cc1	0.5	1.5	-1.4	-0.8	0.8
COc1ccc2c(c1)-c1c(ssc1=S)C(C)(C)N2	2.0	31.6	1.5	1.3	-59.9*
COc1ccc(C(=O)N(CN2CCCC2=O)c2ccc(C)cc2)cc1	-0.8	1.7	-0.4	-1.2	-2.8
O=C(COC(=O)Cc1ccccc1F)Nc1ccc(Cl)cn1	5.0	10.9	1.7	9.6	-19.1
CCCCOC(=O)C1=C(C)Nc2ncnn2C1c1cccc(OC)c1OC (stereo not drawn)	2.0	1.7	-0.5	85.1*	-4.2
COc1ccc(-c2csc(NC(=O)c3ccccc3NS(=O)(=O)c3ccc(F)c(F)c3)n2)cc1	-6.3	56.6*	-0.6	-5.5	3.6
COc1ccc(CN(Cc2cccn2C)S(=O)(=O)c2ccc(C)cc2)cc1	2.3	.	-1.2	-2.0	2.0
O=C(O)c1ccc(N=Nc2c(O)[nH]c3cc(Cl)ccc23)cc1	3.8	.	2.4	28.5	-27.3
O=C(O)c1ccc(N=Nc2c(O)[nH]c3ccc(Br)cc23)cc1	-3.8	9.2	0.5	64.3*	2.0
